# Hit rate of the full screen: of about 2,500 compounds, about 460 (18%) were called active.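 How the source made its calls: active means mean activation above a cutoff of low control average plus 3 SD from the earlier screen (cut at about 12% in these data); inactive means the rest.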 A selection follows.
# Experiment: IANBD-channel fluorescence artefacts in buffer – biochemical, artefact control for cardiac RTF calcium sensitizer project, confirmation (AID 504382)
# Details: IANBD fluorescence interference counterscreen, EC20 Ca2+, at 7.2 µM, hits give high values, scaled: EC20 calcium 0, EC100 calcium 100
# Method in brief: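 timing = compound incubation 15 min at 25 °C before fluorescence reading | technique = fluorescence at 480 nm excitation, 540 nm emission | evaluation = interference relative to controls | replication = triplicate wells per compound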
row,Compound,fluorescence artifact activation
1,O=C1c2cccc3c(N4CCCCC4)ccc(c23)C(=O)N1CCO,42.3% (active)
2,CCOC(=O)Cc1csc(CC(N)=O)n1,2.47% (inactive)
3,CN(C)c1ccc(/C=C2\CCC/C(=C\c3ccccc3)C2=O)cc1,0.02% (inactive)
4,CC(C)(C)NCc1cc(Cl)ccc1OCc1cccs1,13.9% (active)
5,CCN(CC)c1ccc2cc(-c3nnc(-c4ccncc4)o3)c(=O)oc2c1,1.48% (inactive)
6,COCCNC(=O)/C(C#N)=C/c1ccc(N2CCOCC2)o1,-0.05% (inactive)
7,O=C1c2cccc3cc([N+](=O)[O-])cc(c23)C(=O)N1CCN1CCCC1,0.08% (inactive)
8,O=C(O)c1ccccc1/C=N/NC(=S)NC1CCCCC1,0.11% (inactive)
9,CN(C)c1ccc(/C=C/C(=O)c2ccccc2O)cc1,0% (inactive)
10,Clc1ccc(-c2cn3nc4c(nc3n2)CCCC4)cc1,0.71% (inactive)
11,CCOC(=O)N1CCC(NC(=O)c2cccs2)CC1,-0.01% (inactive)
12,O=C1NC(c2cccc([N+](=O)[O-])c2)Oc2ccccc21 (stereo not given),-0.04% (inactive)
13,CCN1CCN(Cc2c(O)ccc3c2O/C(=C\c2ccccc2)C3=O)CC1,2.91% (inactive)
14,O=C(NCC1CC1)c1cccc2c1C(=O)c1ccc(N3CCCC3)cc1S2(=O)=O,69.4% (active)
15,COC(=O)c1ccccc1-c1c2ccc(=N)cc-2oc2cc(N)ccc12,0.05% (inactive)
16,O=C(Nc1nccs1)C1CCN(S(=O)(=O)c2ccccc2)CC1,461% (active)
17,O=C(c1ccc(F)cc1)N1CCN=C1c1ccccc1,0.24% (inactive)
18,COc1ccc(CN2CCC(C(=O)N3CCN(c4ccccc4F)CC3)CC2)cc1OC,0.36% (inactive)
19,COc1ccc(/C=[N+](\[O-])C2N(c3ccccc3)C(=S)SC2(C)C)cc1OC (stereo not given),0.2% (inactive)
20,Cc1nnc(NC(=O)CSc2ncnc3c2cnn3-c2ccccc2C)s1,2.39% (inactive)
21,O=C(c1ccc(Cn2cc([N+](=O)[O-])cn2)o1)N1N=C(C(F)F)CC1(O)C(F)F (stereo not given),3.96% (inactive)
22,CC1CN(CCCCOc2ccc3ccccc3c2)CC(C)O1 (stereo not given),0.12% (inactive)
23,COc1ccc(-c2ccc(C3C(C#N)=C(N)Oc4n[nH]c(C)c43)o2)cc1 (stereo not given),14.3% (active)
24,CCN(CC(=O)Nc1c(F)cccc1F)C(=O)CNC(=O)COc1ccccc1,-0.06% (inactive)

row,Compound,fluorescence artifact activation
1,N#CC1=C(N)SC(N)=C(C#N)C1c1cccc(O)c1,0.07% (inactive)
2,COc1ccc(OC)c(/C=N/N=C(\N)c2nonc2N)c1,9.14% (inactive)
3,COC(=O)c1ccc(S(=O)(=O)N2CCC(O)CC2)n1C,4.73% (inactive)
4,CC1(C)c2[nH]c3ccccc3c2C[C@H]2C(=O)N(Cc3ccc(F)cc3)C(=O)N21,0% (inactive)
5,O=C(Cn1c2[n+](c3ccc(C(F)(F)F)cc31)CCCCC2)Nc1ccccc1,0.33% (inactive)
6,CC[n+]1c(/C=C2\Sc3ccccc3N2C)ccc2cccc(C)c21,0.11% (inactive)
7,CC/C(=C/c1sc2ccccc2[n+]1CC)SC,2.16% (inactive)
8,CCCN(CCC)c1nc2c(C)cccn2c(=O)c1/C=C1/SC(=S)N(Cc2ccco2)C1=O,0.05% (inactive)
9,CCCNC(=O)C12CCC(C)(C(=O)C1Br)C2(C)C (stereo not given),0.01% (inactive)
10,Cn1cc(/C=C2\SC(=S)N(NC(=O)c3ccccc3Cl)C2=O)c2ccccc21,6.42% (inactive)
11,O=C(CSc1ccc(-c2cccs2)nn1)N1CCCCC1,0.91% (inactive)
12,CC1=Nc2ccccc2/C1=C\c1nc(-c2ccc(C(F)(F)F)cc2)oc1O,-0.02% (inactive)
13,O=C(C1=C(O)C(=O)N(CCN2CCOCC2)C1c1ccc([N+](=O)[O-])cc1)c1cccs1 (stereo not given),10.2% (inactive)
14,CCn1c(O)c(/C=N/N=C/c2ccc(OC)cc2)c2cc(C3=NNC(=O)CC3)ccc21,5.84% (inactive)
15,O=C(Cc1c(F)cccc1Cl)Nc1nccs1,0.01% (inactive)
16,COc1cccc(CNC(=O)CCS(=O)(=O)c2cc3c(cc2C)NC(=O)CO3)c1,0.09% (inactive)
17,COc1ccc(CC/C(C)=N\NC(N)=O)cc1,1.07% (inactive)
18,Brc1ccc2[nH]c3nc(SCCN4CCOCC4)nnc3c2c1,0.16% (inactive)
19,O=S(=O)([N-]c1nc2ccccc2nc1-[n+]1ccc(-c2ccncc2)cc1)c1ccccc1,0.08% (inactive)
20,CC(=O)n1c(C=Nc2ccc(Cl)cc2)c(O)c2ccccc21,0.42% (inactive)
21,COc1ccc(C2CC(c3ccncc3)=NN2c2ccc(S(N)(=O)=O)cc2)cc1 (stereo not given),1.86% (inactive)
22,O=C(CSc1nc2cc(Cl)ccc2s1)c1cc2ccccc2o1,39.2% (active)
23,COC1=CC2(O)CCCC2=CC1=O (stereo not given),0.15% (inactive)
24,N#C/C(=C\c1ccc(N2CCOCC2)o1)C(=O)NCC1CCCO1 (stereo not given),-0.1% (inactive)

row,Compound,fluorescence artifact activation
1,Cc1occc1C(=O)Nc1cccc([N+](=O)[O-])c1,11.4% (inactive)
2,CCC(=O)Nc1ccc2oc(-c3cccnc3)nc2c1,77.1% (active)
3,O=S(=O)(CCN(CCS(=O)(=O)C(F)(F)F)CC1CCCO1)C(F)(F)F (stereo not given),0.02% (inactive)
4,O=[n+]1c2c(n([O-])c3cc(F)c(N4CCCC4)cc31)CCC2,18.6% (active)
5,Cc1ccc(CN2CCN(Cc3ccc(-n4cccn4)cc3C)CC2CCO)cc1 (stereo not given),37.2% (active)
6,O=C1/C(=C/c2cccc(F)c2)Oc2cc(O)ccc21,-0.06% (inactive)
7,COC(=O)Cn1c(C)c(/C=C/c2cc[n+](C)cc2)c2ccccc21,0.1% (inactive)
8,CCOc1ccc(C2C(C#N)=C(N)SC(N)=C2C#N)c(OCC)c1,0.05% (inactive)
9,N#Cc1ccc(S(=O)(=O)NC2CCN(Cc3ccccc3)CC2)cc1,2.37% (inactive)
10,Cc1cc([N+](=O)[O-])ccc1-c1ccc(/C=N/NC(=O)c2ccc(Br)o2)o1,0.29% (inactive)
11,C/C(=N/NC(=O)Nc1ccccc1)c1ccc(C)cc1,-0.02% (inactive)
12,O=c1c2ccccc2cnn1Cc1n[nH]c(=S)n1-c1ccccc1Cl,2.78% (inactive)
13,COCc1cc(C)n(CC(=O)Nc2ccccc2C(=O)OC)c(=O)c1C#N,5.24% (inactive)
14,Cc1ccc(NC(=O)O/N=C/c2ccc(F)cc2)cc1,0.14% (inactive)
15,Cc1cc(=O)oc2c3c(cc(OCC(=O)NCc4ccccn4)c12)OC(C)(C)CC3,0.25% (inactive)
16,Cc1cccc(NC(=O)c2ccc(C(=O)c3ccccc3)cc2)n1,1.13% (inactive)
17,O=C(c1ccccc1Nc1ccc(SC(F)F)cc1)N1CCCCC1,0.06% (inactive)
18,N#Cc1ccc(CSc2nnc(-c3cnccn3)o2)cc1,45.1% (active)
19,CN(Cc1ccccc1)C(=O)c1[nH]cnc1C(=O)NCc1ccccc1,12.7% (active)
20,CN(C)c1ccc(N=Cc2nc(-c3ccccc3)oc2O)cc1,7.65% (inactive)
21,N#CC1(C#N)C(c2ccccc2)OC23CCCCC2C1(C#N)C(=N)O3 (stereo not given),0.04% (inactive)
22,CCCCCCN1C=CC(=C/C=C(\C#N)C(=O)OCC)C=C1,168% (active)
23,Cn1c(=O)c2cc(NCc3ccccc3)nnc2n(C)c1=O,0.34% (inactive)
24,O=C(Cn1ncc2c3ccccc3n(Cc3cccc(Cl)c3)c2c1=O)NCC1CCCO1 (stereo not given),0.38% (inactive)

row,Compound,fluorescence artifact activation
1,COc1cc(OC)c(C(=O)OC(C)C(=O)Nc2cccc(C(F)(F)F)c2)cc1OC (stereo not given),1.83% (inactive)
2,CN(C)S(=O)(=O)c1ccc2c(c1)/C(=C/c1cc3c([nH]1)CCCC3)C(=O)N2,3.96% (inactive)
3,COc1ccc(/C=C2\Oc3cc(OCC(N)=O)ccc3C2=O)cc1OC,0.06% (inactive)
4,Cc1c2ccccc2nc2c(F)c(NCCO)c(F)c(F)c12,42.9% (active)
5,Cn1cc(/C=C2\SC(=S)N(NC(=O)c3cccc(Cl)c3)C2=O)c2ccccc21,17% (active)
6,COc1ccc(-c2nnc(-c3cccnc3)o2)cc1,15.1% (active)
7,CC(C)(C)OC(=O)[C@H](Cc1ccccc1)NC(=O)c1nc[nH]c1C(=O)NCc1ccccc1,4.14% (inactive)
8,CCC(CO)[n+]1c(C)cc(/C=C2\Sc3ccccc3N2Cc2ccccc2)cc1C (stereo not given),0.01% (inactive)
9,CCCC(=O)Nc1ccc(-c2cnc(-c3ccc(NC(=O)CCC)cc3)nc2)cc1,0.08% (inactive)
10,COc1ccc(S(=O)(=O)N2CN(Cc3ccco3)c3nc4ccccc4nc32)cc1,37.3% (active)
11,CCN(CC)CC(C(=O)N(CC)CC)P(=O)(c1ccccc1)c1ccccc1 (stereo not given),1.03% (inactive)
12,Cc1ccc(C(=O)N(C)CC(=O)Nc2cccc(F)c2)cc1S(=O)(=O)N1CCCCC1,0.72% (inactive)
13,CCN(CC(=O)N1CCCC1)S(=O)(=O)c1ccc(OC)cc1,87% (active)
14,O=c1c2ccccc2nc2n1CCCN2,2.97% (inactive)
15,O=C(c1ccccc1)N1C(=O)C(c2ccccc2)Oc2ccccc21 (stereo not given),-0.12% (inactive)
16,O=C(COC(=O)c1ccc(S(=O)(=O)N2CCCC2)cc1)NCc1ccco1,0.32% (inactive)
17,CC(=O)c1cccc(-n2c(CCC(=O)O)ccc2-c2ccccc2)c1,0.06% (inactive)
18,O=c1c(-c2ccc(O)cc2O)coc2cc(O)cc(O)c12,0.09% (inactive)
19,Cc1ccc(S(=O)(=O)c2c(N)n(Cc3ccco3)c3nc4ccccc4nc23)cc1,0.24% (inactive)
20,Cc1cc(C=C2C(=O)c3ccccc3C2=O)c(C)n1-c1ccc(Cl)cc1,-0.07% (inactive)
21,CSc1nc(C)nc(N/C=C(\C#N)S(=O)(=O)c2ccccc2Cl)n1,0.27% (inactive)
22,C=CCN1C=CC(=CC=C(C#N)C#N)C=C1,251% (active)
23,O=C(CCCN1C(=O)c2ccccc2C1=O)Nc1ccc(S(=O)(=O)N2CCCCC2)cc1,0.02% (inactive)

# Source: PubChem BioAssay AID504382 (The Scripps Research Institute Molecular Screening Center, 2011)
